Assay results from different studies.
Lines come from different studies, so protocols differ.
AKT1: RAC-alpha serine/threonine-protein kinase (AKT1, Homo sapiens, UniProt P31749)
CDK9 with cyclin T1: Cyclin-dependent kinase 9, with cyclin T1 (CDK9, Homo sapiens, UniProt P50750)
FABP4: Fatty acid-binding protein, adipocyte (FABP4, Homo sapiens, UniProt P15090)
DPP4: Dipeptidyl peptidase 4 (DPP4, Homo sapiens, UniProt P27487)
TNKS: Poly [ADP-ribose] polymerase tankyrase-1 (TNKS, Homo sapiens, UniProt O95271)
SLC22A13: SLC22A13 (Homo sapiens, UniProt Q9Y226)
MAPK3: Mitogen-activated protein kinase 3 (MAPK3, Homo sapiens, UniProt P27361)
CYP2C9: Cytochrome P450 2C9 (CYP2C9, Homo sapiens, UniProt P11712)

Fc1c[nH]c2nccc(-c3ccc(C4CCNCC4)cc3)c12  IC50 (AKT1; enzyme activity, inhibitor, radiometric): 0.895 µM
CN(C)C(=O)c1cc2cnc(Nc3cc(C(F)(F)F)c(-c4cccc5c(=O)cc(N6CCOCC6)oc45)cn3)nc2n1C1CCCC1  IC50 (CDK9 with cyclin T1; enzyme activity, inhibitor, radiometric): > 10 µM
Cc1cc(S(=O)(=O)NCCO[C@H]2CC[C@H](CN3CCC(c4ccn5c(N6CCC(=O)NC6=O)cnc5c4)CC3)CC2)ccc1Nc1ncc2cc(Cl)c(=O)n(C3CCCC3)c2n1  IC50 (CDK9 with cyclin T1; enzyme activity, inhibitor, radiometric): > 10 µM
C[C@@H]1CNC[C@H](C)[C@@]1(O)c1ccc(-c2ccnc3[nH]cc(F)c23)cc1  IC50 (AKT1; target engagement in cells, BRET): 38.9 µM
COc1ccc(-c2cc(=O)c3cccc(Nc4ncc5cc(C(=O)N(C)C)n(C6CCCC6)c5n4)c3o2)cc1  IC50 (CDK9 with cyclin T1; enzyme activity, inhibitor, radiometric): > 10 µM
OC1(c2ccc(-c3ccnc4[nH]cc(F)c34)cc2)CCNC1 (stereo not shown)  IC50 (AKT1; target engagement in cells, BRET): 18.1 µM
O=C(O)C(F)(F)C(F)(F)C(F)(F)C(F)(F)F  IC50 (FABP4; ligand displacement, fluorescence; pH 7.5): 793 µM
OC1(c2ccc(-c3ccnc4[nH]cc(F)c34)cc2)CCCNCC1 (stereo not shown)  IC50 (AKT1; target engagement in cells, BRET): 34.5 µM
C[C@@H](O)[C@H]1C(=O)N2C(C(=O)O)=C(S[C@@H]3CN[C@H](C(=O)N(C)C)C3)[C@H](C)[C@H]12  IC50 (DPP4; enzyme activity, inhibitor, absorbance): 45.8 µM
O=C(NO)c1ccc(Cn2cnc3c(Nc4ccc(Cl)cc4)ncnc32)cc1  IC50 (AKT1; enzyme activity, inhibitor, radiometric): > 20 µM
CCCCCCCCCCCC(=O)O  IC50 (FABP4; ligand displacement, fluorescence; pH 7.5): 2.28 µM
CNS(=O)(=O)c1ccc(Nc2ncc(C(F)(F)F)c(N3CCC[C@](C)(O)C3)n2)c(C)c1  IC50 (CDK9 with cyclin T1; enzyme activity, inhibitor, radiometric): > 10 µM
COc1ccc2c(=O)[nH]c3c(nnn3Cc3ccc(C)cc3)c2c1  IC50 (TNKS; enzyme activity, inhibitor, fluorescence): 0.112 µM
Cc1nc2c(F)cc(-c3ccnc(Nc4ccc5c(=O)cc(N6CCOCC6)oc5c4)n3)cc2n1C(C)C  IC50 (CDK9 with cyclin T1; enzyme activity, inhibitor, radiometric): 0.024 µM
CCc1oc2cc(F)ccc2c1C(=O)c1cc(Br)c(O)c(Br)c1  IC50 (SLC22A13; transporter uptake, inhibitor, radiometric; oocytes): 39.6 µM
CCCCCCCCCC(=O)O  IC50 (FABP4; ligand displacement, fluorescence; pH 7.5): 3.39 µM
CC(C)(O)c1ccc(-c2nc3cc(NC(=O)c4cnc(OCc5ccccc5)nc4)ccc3c(=O)[nH]2)cc1  IC50 (TNKS; enzyme activity, inhibitor): 6.36 µM
CN(C)C(=O)c1cc2cnc(Nc3cc(C(=O)O)cc(-c4cccc5c(=O)cc(N6CCOCC6)oc45)c3)nc2n1C1CCCC1  IC50 (CDK9 with cyclin T1; enzyme activity, inhibitor, radiometric): 0.076 µM
CCc1oc2cc(F)c(F)cc2c1C(=O)c1cc(Br)c(O)c(Br)c1  IC50 (SLC22A13; transporter uptake, inhibitor, radiometric; oocytes): 9.7 µM
O=C(Nc1ccc2[nH]nc(-c3ccncc3)c2c1)[C@@H]1CCN(CC(=O)N2CCN(c3ccc(-c4ncccn4)cc3)CC2)C1  IC50 (MAPK3; enzyme activity, inhibitor): 0.00499 µM
CCCCCCCCCCCCC(=O)O  IC50 (FABP4; ligand displacement, fluorescence; pH 7.5): 3.46 µM
CC1CNCCC1(O)c1ccc(-c2ccnc3[nH]cc(F)c23)cc1 (stereo not shown)  IC50 (AKT1; enzyme activity, inhibitor, radiometric): 0.132 µM
CC(C)(O)c1ccc(-c2nc3cc(NC(=O)c4ccc(-c5ccccc5)cc4)ccc3c(=O)[nH]2)cc1  IC50 (TNKS; enzyme activity, inhibitor): 68.2 µM
CN(CCCN1CCN(C(=O)CN2CCN(CC(=O)O)CCN(CC(=O)O)CCN(CC(=O)O)CC2)CC1)c1ccc2nccc(C(=O)NCC(=O)N3CC(F)(F)C[C@H]3C#N)c2c1  IC50 (Prolyl endopeptidase FAP (FAP, Homo sapiens, UniProt Q12884); enzyme activity, inhibitor, fluorescence): 0.00217 µM
Cc1nc2n(c(=O)c1CCN1CCC(c3noc4cc(F)ccc34)CC1)CCCC2O (stereo not shown)  IC50 (DPP4; enzyme activity, inhibitor, absorbance): 48.9 µM
c1cc(-c2ccc(C3CCNCC3)cc2)c2cc[nH]c2n1  IC50 (AKT1; target engagement in cells, BRET): > 50 µM
CNS(=O)(=O)c1ccc(Nc2ncc(C(F)(F)F)c([C@H]3CC[C@](C)(O)CC3)n2)c(C)c1  IC50 (CDK9 with cyclin T1; enzyme activity, inhibitor, radiometric): > 10 µM
O=C(O)C(F)(F)C(F)(F)C(F)(F)C(F)(F)C(F)(F)C(F)(F)C(F)(F)C(F)(F)C(F)(F)C(F)(F)C(F)(F)F  IC50 (FABP4; ligand displacement, fluorescence; pH 7.5): 1.61 µM
NC/C(=C\F)COc1cccc(Cn2c(=S)[nH]c(=O)c3[nH]cnc32)c1  IC50 (Myeloperoxidase (Mus musculus, UniProt P11247); enzyme activity, inhibitor): 0.1 µM
CNS(=O)(=O)c1ccc(Nc2ncc(C(F)(F)F)c(N3CCC(C)(O)CC3)n2)c(C)c1  IC50 (CDK9 with cyclin T1; enzyme activity, inhibitor, radiometric): > 10 µM
CN(C)C(=O)c1cc2cnc(Nc3cc(C(F)(F)F)c(-c4ccc5c(=O)cc(N6CCOCC6)oc5c4)cn3)nc2n1C1CCCC1  IC50 (CDK9 with cyclin T1; enzyme activity, inhibitor, radiometric): > 10 µM
CCCCCCCCCCCCCC(=O)O  IC50 (FABP4; ligand displacement, fluorescence; pH 7.5): 1.34 µM
Cc1ccc(OCC(=O)N[C@@H](Cc2c[nH]c3ccccc23)C(=O)OC(C)C)cc1  IC50 (CYP2C9; enzyme activity, inhibitor; human, liver microsomes; 30 min): > 50 µM
Cc1cc(-c2ccnc3[nH]cc(F)c23)cc(F)c1[C@@]1(O)[C@H](C)CN(C2CCS(=O)(=O)CC2)C[C@@H]1C  IC50 (AKT1; enzyme activity, inhibitor, radiometric): 0.346 µM
CC(=O)N1C(=O)NC(C)=C(C(=O)OCc2ccccc2)C1c1cccc([N+](=O)[O-])c1 (racemic)  IC50 (Voltage-dependent T-type calcium channel subunit alpha-1H (CACNA1H, Homo sapiens, UniProt O95180); ion current, inhibitor, patch clamp): 3.6 µM
O=C(O)CCC(=O)OCCN(Cc1ccc(Oc2ccc([N+](=O)[O-])cc2)cc1)C(=O)C(Cl)Cl  IC50 (MAPK3; enzyme activity, inhibitor, ADP detection): 2.69 µM
OC1(c2ccc(-c3ccnc4[nH]cc(F)c34)cc2)CCCNC1 (stereo not shown)  IC50 (AKT1; enzyme activity, inhibitor, radiometric): 0.383 µM
CN(C)C(=O)c1cc2cnc(Nc3ccc(-c4ccc5c(=O)cc(N6CCOCC6)oc5c4)cc3)nc2n1C1CCCC1  IC50 (CYP2C9; enzyme activity, inhibitor, fluorescence; pH 8): 0.044 µM
O=C(O[C@@H]1[C@@H](O)[C@H](Oc2cc(O)c3c(c2)O[C@H](c2ccccc2)CC3=O)O[C@@H]2COC(=O)c3cc(O)c(O)c(O)c3-c3c(cc(O)c(O)c3O)C(=O)O[C@@H]12)c1cc(O)c(O)c(O)c1  IC50 (Protein disulfide-isomerase A3 (PDIA3, Homo sapiens, UniProt P30101); enzyme activity, inhibitor, fluorescence): 3.3 µM
COc1ccc(-c2oc3cc(Nc4ncc5cc(C(=O)N(C)C)n(C6CCCC6)c5n4)ccc3c(=O)c2F)cc1  IC50 (CDK9 with cyclin T1; enzyme activity, inhibitor, radiometric): 0.0276 µM
COc1ccc(-c2coc3cc(O)ccc3c2=O)cc1  IC50 (CYP2C9; enzyme activity, inhibitor; human, liver microsomes; 15 min): 5.63 µM
CN(C)C(=O)c1cc2cnc(Nc3cncc(-c4ccc5c(=O)cc(N6CCOCC6)oc5c4)c3)nc2n1C1CCCC1  IC50 (CDK9 with cyclin T1; enzyme activity, inhibitor, radiometric): 0.00057 µM
CC(C)(O)c1ccc(-c2nc3cc(NC(=O)c4ccc(-c5ccccc5)nc4)ccc3c(=O)[nH]2)cc1  IC50 (TNKS; enzyme activity, inhibitor): 0.528 µM
